The source of these data is ChEMBL document CHEMBL4622964, “Designing Dihydrofolate Reductase Inhibitors as X-ray Radiosensitizers to Reverse Radioresistance of Cervical Cancer” (ACS Med Chem Lett, 2020).

The subject of data set [1] is HeLa. Nature of the data set: Induction of mitochondrial dysfunction in human HeLa cells assessed as increase in mitochondrial fission at 1 uM after 24 hrs in presence of 4 Gy X-ray irradiation by DAPI staining based fluorescence microscopic analysis. It is filed as functional, cell-based. The method in brief:
(§1)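 HeLa cells treated with 1 μM compound, without or with 4 Gy X-rays; mitochondrial morphology imaged by fluorescence microscopy after MitoTracker and DAPI co-staining.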

The subject of data set [2] is HeLa. Nature of the data set: Induction of reactive oxygen species generation in human HeLa cells incubated with DHE for 30 mins and measured up to 30 mins by fluorescence microscopic analysis. It is filed as functional, cell-based. An outline of the steps: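 HeLa cells pretreated with compound, with or without 4 Gy X-rays, then incubated with dihydroethidium for 30 min; red superoxide-derived fluorescence imaged by fluorescence microscopy, with observation continued over a further 30 min.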

Data set [3] in a line: Toxicity in BALB/c mouse xenografted with human HeLa cells assessed as lung damage at 4 mg/kg, iv administered for every 3 days for 21 days and measured after 24 hrs post last dose in presence of 4 Gy X-ray irradiation by H and E staining based light microscopic analysis. To be noted: in vivo. It is filed as organism-based. The method in brief:
(§2)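 HeLa-tumor-bearing nude mice dosed at 4 mg/kg iv every 3 days for 21 days, alone or with X-rays; euthanized 24 h after last injection; heart, liver, lungs, kidneys and spleen sectioned and stained with H&E.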

The nature of data set [4]: Toxicity in BALB/c mouse xenografted with human HeLa cells assessed as liver damage by measuring effect on AST level at 4 mg/kg, iv administered every 3 days for 21 days. The following applies: in vivo. Format: organism-based. An outline of the steps:
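HeLa xenograft nude mice dosed at 4 mg/kg iv every 3 days over 21 days, alone or with X-rays; blood collected 24 h after last injection for serum biochemistry: ALT, AST (liver), BUN and uric acid (kidney).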

The target in data set [5] is T1, Dihydrofolate reductase (Homo sapiens) (UniProt P00374).
T1 sequence (whole entry): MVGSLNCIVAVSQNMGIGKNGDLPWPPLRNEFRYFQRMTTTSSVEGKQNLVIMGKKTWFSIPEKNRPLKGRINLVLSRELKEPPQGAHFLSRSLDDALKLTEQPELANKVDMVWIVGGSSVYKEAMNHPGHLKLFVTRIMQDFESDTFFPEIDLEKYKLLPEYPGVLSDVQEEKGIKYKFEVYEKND
As to the kind of experiment: Inhibition of DHFR in human HeLa cells at 10 uM relative to control. It is filed as cell-based. An outline of the steps:
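HeLa cells treated with compound; DHFR activity assayed in cell lysates, inhibition expressed relative to untreated control.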

Data set [6] relates to HeLa. Nature of the data set: Induction of apoptosis in human HeLa cells assessed as caspase-3 activation at 1 uM using Ac-DEVD-AMC as substrate after 12 hrs by fluorescence based assay relative to control. It is filed as functional. The method in brief:
(§3)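 Caspase-3 and caspase-8 activities were measured in HeLa cells after 12 h at 1 μM, without or with 4 Gy X-rays. Mean ± SD of three independent experiments.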

The test system of data set [7] is HeLa. Nature of the data set: Induction of cell cycle arrest in human HeLa cells assessed as accumulation at SubG1 phase at 1 uM after 48 hrs in presence of 4 Gy X-ray radiation by propidium iodide staining based flow cytometric analysis (reference value: […]). It is filed as functional.
Data set [8] can be described thus: Toxicity in BALB/c mouse xenografted with human HeLa cells assessed as kidney damage at 4 mg/kg, iv administered for every 3 days for 21 days and measured after 24 hrs post last dose in presence of 4 Gy X-ray irradiation by H and E staining based light microscopic analysis. It is filed as organism-based. The following applies: in vivo. The method in brief:
as §2

For data set [9], the system named is HeLa. As to the kind of experiment: Induction of mitochondrial dysfunction in human HeLa cells assessed as mitochondrial fission at 1 uM after 24 hrs by DAPI staining based fluorescence microscopic analysis. Format: functional, cell-based. The method in brief:
as §1

In data set [10] the test system is HeLa. Nature of the data set: Induction of cell cycle arrest in human HeLa cells assessed as accumulation at G1 phase at 1 uM after 48 hrs in presence of 4 Gy X-ray radiation by propidium iodide staining based flow cytometric analysis (reference value: 28.6%). It is filed as functional.
Data set [11] in a line: Toxicity in BALB/c mouse xenografted with human HeLa cells assessed as liver damage at 4 mg/kg, iv administered for every 3 days for 21 days and measured after 24 hrs post last dose in presence of 4 Gy X-ray irradiation by H and E staining based light microscopic analysis. Format: organism-based. The following applies: in vivo. An outline of the steps:
as §2

Data set [12] relates to HeLa. Nature of the data set: Induction of ROS generation in human HeLa cells by DHE fluorescent dye based microplate reader analysis relative to control. Format: functional. The method in brief:
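Intracellular ROS in HeLa cells were measured with the dihydroethidium probe, whose superoxide-oxidised product fluoresces red. Cells were treated with or without 4 Gy X-rays, then incubated with DHE. Fluorescence was read on a microplate reader and expressed as % of untreated cells.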

Data set [13] has as its system HeLa. Nature of the data set: Induction of cell cycle arrest in human HeLa cells assessed as accumulation at G2/M phase at 1 uM after 48 hrs in presence of 4 Gy X-ray radiation by propidium iodide staining based flow cytometric analysis (reference value: 40.4%). Format: functional.
The nature of data set [14]: Toxicity in BALB/c mouse xenografted with human HeLa cells assessed as spleen damage at 4 mg/kg, iv administered for every 3 days for 21 days and measured after 24 hrs post last dose in presence of 4 Gy X-ray irradiation by H and E staining based light microscopic analysis. Format: organism-based. To be noted: in vivo. An outline of the steps:
as §2

Data set [15] in a line: Safety index, ratio of IC50 for cytotoxicity against human Ect1/E6E7 cells assessed as reduction in cell viability in presence of 4 Gy irradiation by MTT assay to antiproliferative activity against human HeLa cells assessed as reduction in cell viability preincubated for 12 hrs followed by 4 Gy irradiation and measured after 60 hrs by MTT assay. It is filed as toxicity, cell-based. To be noted: Ect1/E6E7 cells versus HeLa cells, read-out: Ratio IC50. An outline of the steps:
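MTT viability assay on Ect1/E6E7 normal ectocervical cells and HeLa cells, with 0 or 4 Gy X-rays. SER = IC50(0 Gy)/IC50(4 Gy) in the same line; safe index SI4 = IC50 Ect1/E6E7 + 4 Gy divided by IC50 HeLa + 4 Gy.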

Data set [16] deals with HeLa. Nature of the data set: Induction of cell cycle arrest in human HeLa cells assessed as accumulation at G2/M phase at 1 uM after 48 hrs by propidium iodide staining based flow cytometric analysis (reference value: 17.7%). Format: functional.
In data set [17] the test system is HeLa. As to the kind of experiment: Induction of apoptosis in human HeLa cells assessed as caspase-8 activation at 1 uM using […] as substrate after 12 hrs by fluorescence based assay relative to control. It is filed as functional. An outline of the steps:
as §3

A short description of data set [18]: Drug localization in cytoplasm of human HeLa cells at 20 uM after 8 hrs by LysoTracker/DAPI staining based fluorescence microscopic analysis. It is filed as ADME, subcellular. An outline of the steps:
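HeLa cells pretreated with 20 μM compound; LysoTracker added 2 h and DAPI 30 min before each time point; compound green fluorescence (emission about 510 nm) overlaid with lysosome (red) and nucleus under fluorescence microscope.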

In data set [19] the test system is HeLa. Nature of the data set: Antitumor activity against human HeLa cells xenografted in BALB/c mouse assessed as reduction in tumor growth at 4 mg/kg, iv administered for every 3 days for 21 days in presence of 4 Gy X-ray irradiation relative to control. Details: scale not given: the % may be the effect or the level left. Format: functional. An outline of the steps:
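HeLa tumour-bearing nude mice were dosed at 4 mg/kg by tail-vein injection every 3 days over a 21-day period, with or without X-ray irradiation. Tumours were photographed and sectioned for H&E staining. Body weight was recorded over the 21 days.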

Data set [20] has as its system HeLa. Nature of the data set: Induction of cell cycle arrest in human HeLa cells assessed as accumulation at S phase at 1 uM after 48 hrs in presence of 4 Gy X-ray radiation by propidium iodide staining based flow cytometric analysis (reference value: 31%). Format: functional.

The source made the active and inactive calls. No cut-off for these calls is given here.

With `Nc1nc(N)c2nc3c(nc2n1)-c1cccc2cccc-3c12`, the result in the data set on HeLa [1], with HeLa [2] and with HeLa [9] was Active. For the same compound, the Activity entry in data set [3] was “Non-Toxic”; in data set [4], “Non-Toxic”; in the data set on HeLa [6] it was 121%; in the data set with HeLa [7], 30.2%; in data set [8] it was “Non-Toxic”; in the data set on HeLa [10], 47.7%. Further, the Activity entry in data set [11] was “Non-Toxic”; in the data set with HeLa [12], 132%; with HeLa [13], 36.2%; in [14] it was “Non-Toxic”; in the data set on HeLa [16], 32.1%; in the data set with HeLa [17], 110%. Further, the Activity with HeLa [19] is on record as 32%; with HeLa [20] it was 16.1%. Besides, the inhibition in [5] turned out to be 76%. The selectivity ratio at 60 h in data set [15] is 4.8. Moreover, the Drug uptake entry in data set [18] is on record as “Active”.
